High-throughput results: PubChem, Johns Hopkins Ion Channel Center
Rows were chosen to be rich in hits. Some 3.5% of all compounds tested hit in one or more screens of this group.
RGS4 inh: inhibitors of human RGS4; P49798; HEK293 M3R/RGS4 inducible, Fluo-4 calcium flux; stronger effect = higher value; triggered by carbachol at its EC20; B-score at 10 µM; 0.45% of 310,000 active; AID 463165;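 active = B-score, a plate-corrected calcium signal, over three deviations above library mean, with baseline fluorescence within five deviations of library mean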;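 note: RGS4 expression induced by doxycycline in cells with stable M3 receptor; B-score is computed from the integrated fluorescence ratio over baseline after carbachol; higher B-score means a larger calcium signal and so more RGS4 inhibition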
Target sequence (P49798 whole entry, looked up): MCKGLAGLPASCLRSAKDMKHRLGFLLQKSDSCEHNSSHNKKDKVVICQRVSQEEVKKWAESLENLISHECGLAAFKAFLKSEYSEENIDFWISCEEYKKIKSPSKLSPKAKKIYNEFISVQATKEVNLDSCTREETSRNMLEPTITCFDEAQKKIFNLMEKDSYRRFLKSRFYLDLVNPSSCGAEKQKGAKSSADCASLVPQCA
RGS4 act: RGS4 potentiation or activation; HEK293 M3R/inducible RGS4, carbachol calcium flux Fluo4; stronger effect = lower value; B-score at 10 µM; 0.92% of 310,000 active; AID 463111;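 active = B-score of the integrated calcium signal more than 4 SD below the library mean, with starting fluorescence not abnormally high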;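 note: negative B-score means reduced calcium response which marks RGS4 activation or potentiation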
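Assay system: HEK293 FlpIn-TREx cells, stable M3R, doxycycline-inducible RGS4 / Probe or stimulus: carbachol, ECmax concentration / Times: overnight RGS4 induction, 30 min dye load 37 °C, 20 min compound RT / Signal: kinetic calcium fluorescence imaging with Fluo4-AM dye, 2 µM / Measure: Agonist-evoked peak-minus-minimum fluorescence over baseline, integrated ratio, B score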
MrgX1 PAM: human MrgX1 positive allosteric modulation, primary screen | 0.63% of 310,000 active | Q96LB2 | B-score at 10 µM | MrgX1-HEK293, Fluo-4 calcium flux, FDSS; stronger effect = higher value | AID 588675;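 active = plate-corrected calcium response at least 3 library SD above typical, normal starting fluorescence, not activating the receptor alone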;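 note: compound read alongside a low EC10 to EC30 dose of BAM8-22 agonist; peak minus trough fluorescence over baseline measured at the second addition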
Target sequence (Q96LB2 whole entry, looked up): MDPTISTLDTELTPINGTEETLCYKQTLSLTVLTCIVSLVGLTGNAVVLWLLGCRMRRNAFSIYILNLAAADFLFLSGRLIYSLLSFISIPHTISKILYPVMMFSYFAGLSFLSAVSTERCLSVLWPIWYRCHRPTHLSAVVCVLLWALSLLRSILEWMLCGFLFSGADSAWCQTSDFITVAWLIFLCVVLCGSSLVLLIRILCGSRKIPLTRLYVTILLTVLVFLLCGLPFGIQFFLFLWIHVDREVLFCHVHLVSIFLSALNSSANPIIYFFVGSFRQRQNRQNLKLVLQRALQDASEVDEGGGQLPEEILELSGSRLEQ
MrgX1 agonist: activates human MrgX1 receptor signaling; MrgX1-HEK293 cells, Fluo-4 calcium fluorescence, agonist mode; stronger effect = higher value; B-score at 10 µM; 0.44% of 310,000 active;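 active = calcium response B-score plate-corrected fluorescence ratio at least 3 library SD, with starting fluorescence B-score inside 5 SD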
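Material: HEK293 cells stably expressing human MrgX1 receptor | Quantity: 15,000 cells per well | Times: Cells plated overnight, dye loaded 0.5 h 37 °C, 0.5 h room temperature | Measured by: Kinetic Fluo-4 NW fluorescence of intracellular calcium | Control set: Positive and negative controls per plate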
MrgX1 antagonist: human MrgX1 receptor antagonism, primary screen; Q96LB2; MRGX1-HEK293 calcium flux, Fluo-4, BAM8-22 antagonism; stronger effect = lower value; B-score at 10 µM; 1.3% of 310,000 active;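 active = calcium-response B-score plate-corrected more than 3 library SD below zero, starting fluorescence within 5 deviations, no agonist response on first addition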;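 note: peak minus trough fluorescence over baseline after final BAM8-22 challenge near maximal dose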
RGS4 block valid: validation of RGS4 inhibitors. shares compounds with RGS4 inh. HEK293 M3R/RGS4, carbachol calcium Fluo-4 fluorescence; carbachol added at its EC20; 0 = buffer wells, 100 = carbachol control. calcium response, % at 10 µM. 65% of 1,700 active. AID 492999;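 active = duplicate-averaged calcium response above the buffer-only control mean plus 5 SD of those controls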;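 note: integrated fluorescence ratio F max minus min over baseline F0; higher response in RGS4-induced cells means RGS4 inhibition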
RGS4 uninduced: counter-screen for RGS4 inhibitors: effect in non-induced cells; shares compounds with RGS4 inh; HEK293 M3R non-induced, carbachol calcium Fluo-4; submaximal (EC20) carbachol stimulus; buffer wells 0%, carbachol control wells 100%; activity (percent), % at 10 µM; 20% of 1,900 active; call rule not given here;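 note: RGS4 induction absent so cells express M3R without RGS4; higher means more calcium signal and flags a non-specific hit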
RGS4 inh ctr2: second counter-screen for RGS4 inhibitors: non-induced cells without carbachol; calcium response (agonist-mode artifact), % at 10 µM; 22% of 1,900 active; HEK293 M3R/RGS4 non-induced, Fluo-4 calcium, no carbachol; normalised: buffer wells 0%, carbachol wells 100%; shares compounds with RGS4 inh;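 active = duplicate-averaged calcium rise in uninduced cells above buffer wells' mean plus 5 SD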
MrgX1 ag confirm: confirmation of human MrgX1 receptor agonists. shares compounds with MrgX1 agonist. 78% of 600 active. activation, % at 10 µM. MrgX1-HEK293, Fluo-4 calcium fluorescence, FDSS;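 active = calcium signal rise, corrected for plate position, at least 3 library SD high, with starting brightness within 5 such deviations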
MrgX1 PAM conf: human MrgX1 positive allosteric modulation, re-confirmation. shares compounds with MrgX1 PAM. MrgX1-HEK293, Fluo-4 calcium fluorescence, FDSS. activation (ratio percentage), % at 10 µM. 13% of 1,200 active. AID 602413;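 active = ratio at least 3 SD above the weak peptide control, stable starting fluorescence, no direct agonism earlier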;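 note: compound followed by low BAM8-22 agonist challenge near EC20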
MrgX1 antag conf: human MrgX1 receptor antagonism, re-confirmation screen. remaining BAM8-22 calcium response % of control (stronger effect = lower value), % at 10 µM. MrgX1-HEK293, BAM8-22 calcium flux, Fluo-4; stronger effect = lower value. AID 602420. shares compounds with MrgX1 antagonist. 19% of 2,300 active;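 active = remaining agonist calcium response no higher than 100% minus 3 SD of agonist-only control wells, with starting fluorescence near control levels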;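 note: agonist BAM8-22 given at a near maximal EC90 to ECmax level; peak minus minimum fluorescence divided by baseline after agonist addition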
HEK293 Ca flux: activity in parental HEK293 cells lacking MrgX1; Fluo-4 calcium fluorescence, FDSS; shares compounds with MrgX1 antagonist; fluorescence ratio F(max-min)/F0 at 10 µM; AID 624111; 2% of 4,000 active;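 active = duplicate-averaged calcium fluorescence ratio at least three times the standard deviation of buffer wells, a nonspecific response in parental cells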
HEK293 Ca counter: MrgX1 allosteric activator counter-screen hit in parental HEK293 cells; AID 624114; fluorescence ratio F(max-min)/F0 at 10 µM; parental HEK293 calcium flux, Fluo-4 fluorescence ratio; stronger effect = higher value; 0.4% of 4,000 active; shares compounds with MrgX1 antagonist;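 active = calcium fluorescence ratio, averaged over duplicates, at least 3 SD of the buffer-well ratio, meaning a nonspecific response in receptor-free cells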;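 note: untransfected parental HEK293 lacking MrgX1 used as counterscreen for MrgX1 allosteric activators; fluorescence change taken during the second addition on a kinetic imager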
HEK293 Ca cntr2: MrgX1 activator counter-screen hit in parental HEK293 cells | shares compounds with MrgX1 antagonist | Fluo-4 calcium fluorescence (FDSS); stronger effect = higher value | fluorescence ratio F(max-min)/F0 at 10 µM | 8.7% of 4,000 active | AID 624115;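 active = calcium fluorescence ratio at least three times the spread of buffer wells, meaning a non-specific response in parental cells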
Numbers stand for hits; - = inactive; . = no result given.

SMILES | RGS4 inh | RGS4 act | MrgX1 PAM | MrgX1 agonist | MrgX1 antagonist | RGS4 block valid | RGS4 uninduced | RGS4 inh ctr2 | MrgX1 ag confirm | HEK293 Ca flux | HEK293 Ca counter | HEK293 Ca cntr2 | others
Cc1ccc(CN=Cc2[nH]c3ccc(Br)c(Cl)c3c2O)cc1 | - | - | - | - | -6.8 | - | - | 48% | . | 0.23 | - | - | MrgX1 antag conf=-
Cc1ccc(C(CC(=O)O)NC(=O)CN2C(=O)c3ccccc3C2=O)cc1 (stereo unspecified) | - | - | - | - | - | . | . | . | . | . | . | .
CC(=O)NCc1ccc(C(=O)CCl)cc1 | 6.7 | - | - | 35 | - | 40% | - | 9.5% | 197% | - | - | -
CSc1cccc(CN2CCN(CCc3ccccc3)C(CCO)C2)c1 (stereo unspecified) | - | - | - | - | - | . | . | . | . | . | . | .
COc1ccc(C(=O)CCS(=O)(=O)c2ccc(F)cc2)cc1OC | 36 | - | - | 31 | - | 168% | 28% | 15% | 141% | - | - | -
N#Cc1c(OCC(=O)c2ccccc2)nc2c(c1-c1ccco1)CCc1ccccc1-2 | - | - | - | - | - | . | . | . | . | . | . | .
Cc1c(Cl)ccc2c1NC(=O)[C@]21N[C@@H](Cc2ccccc2)[C@H]2C(=O)N(c3ccc(F)cc3)C(=O)[C@H]21 | 4.9 | - | - | 27 | - | 27% | - | 20% | - | - | - | -
CCN(C(=O)COC(=O)CSc1ccc(C)c(C)c1)C1CCS(=O)(=O)C1 (stereo unspecified) | - | - | - | - | - | . | . | . | . | . | . | .
O=C1C(Cl)=C(NS(=O)(=O)c2ccc([N+](=O)[O-])cc2)C(=O)c2ccccc21 | 8.5 | - | 21 | - | - | 42% | - | - | . | - | - | - | MrgX1 PAM conf=14%
Cn1c2ccccc2c(=O)c2c(=O)n(C3CCCCC3)c(-c3ccco3)nc21 | - | - | - | 90.8 | - | . | . | . | 589.3% | - | - | 113
CCN(CC)c1ccc(Nc2cc3n(c(=O)n2)CCc2cc(OC)c(OC)cc2-3)cc1 | - | - | - | - | -11 | . | 50% | - | . | - | - | - | MrgX1 antag conf=-
COc1ccc(C2=Nn3c(nnc3-c3ccncc3)SC2)cc1OC | 5.2 | - | 8.2 | - | - | 9.0% | - | - | . | - | - | - | MrgX1 PAM conf=-
COc1ccc(C2C(C#N)=C(N)Oc3cc(O)ccc32)cc1Cl (stereo unspecified) | 6.8 | - | - | 49 | - | 20% | 43% | 40% | - | - | - | -
CC1CCN(c2ccc3nnc(CCC(=O)N4CCN(c5ccccc5F)CC4)n3n2)CC1 | - | - | - | - | - | . | . | . | . | . | . | .
Cc1cc(NC(=O)c2coc(=O)c(Br)c2)ccc1C(C)C | - | - | - | - | - | . | . | . | . | . | . | .
COc1cc(C2(c3ccc(O)c(OC)c3)C(=O)Nc3c(C)cc(Br)cc32)ccc1O | 12 | - | - | - | -4.6 | 43% | - | 25% | . | - | - | - | MrgX1 antag conf=83%
COc1ccc(C(=O)CCN2CCc3cc(OC)c(OC)cc3C2)cc1 | - | - | - | 42 | - | . | - | 8.5% | - | - | - | -
Cc1nn(S(=O)(=O)c2cccc([N+](=O)[O-])c2)c(C)c1S(=O)(=O)N1CCOCC1 | - | - | - | - | - | . | . | . | . | . | . | .
COc1cc(CNc2ccc(N3CCCC3)cc2)cc(Cl)c1OC | - | - | - | - | -6.1 | . | 33% | - | . | - | - | - | MrgX1 antag conf=-
COc1ccc(N(Cc2cc3ccc(C)cc3[nH]c2=O)C(=O)c2ccco2)cc1 | - | - | - | - | - | - | - | - | . | . | . | .
CCN1CCc2c(sc(NC(=O)c3ccc4ccccc4c3)c2C(N)=O)C1 | - | - | - | 44 | - | . | . | . | - | - | - | -
CC(C)OCCCNC(=O)CCCC(=O)Nc1ccc(OCCc2ccccc2)cc1 | - | - | - | - | - | . | . | . | . | . | . | .
COc1ccnc(CSC(N)=Nc2ccccc2C(F)(F)F)c1 | - | - | - | 33 | - | . | . | . | 102% | - | - | -
Cc1noc(NS(=O)(=O)c2ccc(NC(=O)c3nn(-c4ccccc4)ccc3=O)cc2)c1C | - | - | - | - | - | - | - | - | . | . | . | .
CC(=O)c1ccc(S(=O)(=O)Nc2ccc(C(=O)NCC(c3cccs3)N3CCOCC3)cc2)cc1 (stereo unspecified) | - | - | - | - | - | . | . | . | . | . | . | .
SMILES | RGS4 inh | RGS4 act | MrgX1 PAM | MrgX1 agonist | MrgX1 antagonist | RGS4 block valid | RGS4 uninduced | RGS4 inh ctr2 | MrgX1 ag confirm | HEK293 Ca flux | HEK293 Ca counter | HEK293 Ca cntr2 | others
O=C(c1ccccc1O)N1N=C(C(F)(F)F)CC1(O)c1ccc([N+](=O)[O-])cc1 (stereo unspecified) | - | - | - | - | - | . | . | . | . | . | . | .
O=C(NC1CCN(C(=S)Nc2ccccc2)CC1)C1CCCCC1 | - | - | - | - | - | . | . | . | . | . | . | .
Cc1cccc(NC(=O)C(=O)NCCCc2ccccc2)c1 | - | - | - | - | - | . | . | . | . | . | . | .
Cc1ccc(NC(=O)CSC(N)=O)cc1Cl | 6.1 | - | - | - | -5 | 12% | - | - | . | - | - | - | MrgX1 antag conf=85%
COc1ccc2oc(C(=O)OCC(=O)N3CCCC(C)C3)c(C)c2c1 (stereo unspecified) | - | - | - | - | - | . | . | . | . | . | . | .
Cc1ccc(NC(=O)C2CC(=O)N/C(=N/N=C/c3ccco3)S2)cc1C (stereo unspecified) | - | - | - | - | - | . | . | . | . | . | . | .
Cc1c(C(c2cccc(Br)c2)c2c(C)n(C)n(-c3ccccc3)c2=O)c(=O)n(-c2ccccc2)n1C | - | - | - | - | - | . | . | . | . | . | . | .
C[N+](C)(C)C/C=C1/COCO1 | 7.3 | -9.1 | - | 67 | - | 14% | - | 386% | 328% | - | - | 67
COc1ccc(/C=N/NC(=O)C(=O)NCc2cccnc2)cc1 | - | - | - | - | - | . | . | . | . | . | . | .
